Test results as given in ChEMBL document CHEMBL5257027 (Eur J Med Chem, 2016).
pIC50: −log10 of the molar value.

Legend:
[1] = Antiproliferative activity against human Panel NCI-58 (58 Carcinoma cell lines) assessed as reduction in mean cell growth at 10 uM; type: functional; parameters: scale not given: the % may be the effect or the level left
Method in brief: (§1)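 NCI 58-cell-line screen covering leukemia, NSCLC, colon, CNS, melanoma, ovarian, renal, prostate and breast lines. Compounds given once at […] (micromolar per the line). Percent inhibition taken as 100 minus growth percent. Panel line reports the mean over all 58 lines.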

[2] = organism: Homo sapiens; assay: Inhibition of ABL […] mutant (unknown origin) at 10 uM using […] as substrate incubated for 40 mins in presence of [gamma33P]ATP by scintillation counting based hotspot kinase assay relative to control
[3] = biological target: Tyrosine-protein kinase ABL1 (Homo sapiens) (UniProt P00519); assay: Inhibition of ABL (unknown origin) at 10 uM using […] as substrate incubated for 40 mins in presence of [gamma33P]ATP by scintillation counting based hotspot kinase assay relative to control
Sequence of Tyrosine-protein kinase ABL1 (Homo sapiens) (P00519 whole entry): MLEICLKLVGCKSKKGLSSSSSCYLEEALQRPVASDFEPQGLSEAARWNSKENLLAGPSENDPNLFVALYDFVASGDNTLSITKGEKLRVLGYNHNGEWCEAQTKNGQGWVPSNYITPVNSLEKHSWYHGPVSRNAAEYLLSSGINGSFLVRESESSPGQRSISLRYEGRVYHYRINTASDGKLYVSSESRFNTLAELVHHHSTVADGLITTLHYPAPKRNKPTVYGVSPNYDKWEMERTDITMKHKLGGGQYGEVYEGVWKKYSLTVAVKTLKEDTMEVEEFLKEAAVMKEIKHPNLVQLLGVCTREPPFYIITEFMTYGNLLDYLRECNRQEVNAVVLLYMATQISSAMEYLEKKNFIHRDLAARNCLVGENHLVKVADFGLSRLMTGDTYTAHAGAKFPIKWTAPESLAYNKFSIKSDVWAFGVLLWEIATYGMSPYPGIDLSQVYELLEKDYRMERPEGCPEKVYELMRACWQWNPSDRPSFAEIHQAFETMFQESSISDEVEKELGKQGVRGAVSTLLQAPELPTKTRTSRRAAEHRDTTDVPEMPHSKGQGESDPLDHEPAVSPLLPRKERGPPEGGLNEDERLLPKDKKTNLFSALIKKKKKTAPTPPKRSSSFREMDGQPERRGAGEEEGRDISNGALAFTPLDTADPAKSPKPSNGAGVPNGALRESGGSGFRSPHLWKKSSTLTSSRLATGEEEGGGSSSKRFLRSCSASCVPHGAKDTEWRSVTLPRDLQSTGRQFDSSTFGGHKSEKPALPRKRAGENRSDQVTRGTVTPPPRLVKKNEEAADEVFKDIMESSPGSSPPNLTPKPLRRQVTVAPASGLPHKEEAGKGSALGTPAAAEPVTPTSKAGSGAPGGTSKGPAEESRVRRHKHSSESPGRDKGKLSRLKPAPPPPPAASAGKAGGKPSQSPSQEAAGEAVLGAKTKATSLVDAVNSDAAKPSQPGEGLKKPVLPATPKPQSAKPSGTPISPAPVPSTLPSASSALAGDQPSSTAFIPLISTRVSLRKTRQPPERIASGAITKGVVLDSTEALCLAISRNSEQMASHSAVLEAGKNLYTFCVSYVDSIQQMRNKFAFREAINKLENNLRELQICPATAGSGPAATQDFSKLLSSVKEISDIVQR

[4] = biological target: T1, RAF proto-oncogene serine/threonine-protein kinase (Homo sapiens, UniProt P04049); assay: Inhibition of RAF1 (unknown origin) using […] as substrate incubated for 40 mins in presence of [gamma33P]ATP by scintillation counting based hotspot kinase assay
T1 sequence (P04049 whole entry): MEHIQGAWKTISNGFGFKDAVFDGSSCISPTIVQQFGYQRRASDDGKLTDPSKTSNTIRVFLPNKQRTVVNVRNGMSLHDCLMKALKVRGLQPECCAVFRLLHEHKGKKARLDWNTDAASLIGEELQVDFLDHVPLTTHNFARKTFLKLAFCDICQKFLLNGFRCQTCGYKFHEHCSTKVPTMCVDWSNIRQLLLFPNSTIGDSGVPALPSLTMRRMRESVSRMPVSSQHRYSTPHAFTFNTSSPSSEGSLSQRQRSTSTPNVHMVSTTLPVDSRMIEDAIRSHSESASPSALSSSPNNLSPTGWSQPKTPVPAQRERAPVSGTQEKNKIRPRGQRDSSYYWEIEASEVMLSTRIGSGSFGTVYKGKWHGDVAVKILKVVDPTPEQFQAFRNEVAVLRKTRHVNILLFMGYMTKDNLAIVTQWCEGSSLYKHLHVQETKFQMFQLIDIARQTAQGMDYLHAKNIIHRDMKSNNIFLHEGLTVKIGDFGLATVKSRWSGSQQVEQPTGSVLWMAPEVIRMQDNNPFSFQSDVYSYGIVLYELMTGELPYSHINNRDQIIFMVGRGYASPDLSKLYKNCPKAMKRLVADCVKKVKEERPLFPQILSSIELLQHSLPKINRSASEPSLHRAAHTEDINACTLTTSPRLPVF
Method in brief: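 IC50 from a radiometric assay. Kinase (5–10 mU) is incubated in 25 mM Tris pH 7.5 with 0.02 mM EGTA, 0.66 mg/mL myelin basic protein as substrate, 10 mM magnesium acetate and [γ33P]ATP. Mg-ATP starts the reaction, which runs 40 min at room temperature. It is stopped with 3% phosphoric acid, captured on filtermat, washed and counted by scintillation.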

[5] = biological target: T1, RAF proto-oncogene serine/threonine-protein kinase; assay: Inhibition of RAF1 (unknown origin) at 10 uM using […] as substrate incubated for 40 mins in presence of [gamma33P]ATP by scintillation counting based hotspot kinase assay relative to control
[6] = biological target: Mitogen-activated protein kinase 14 (Homo sapiens) (UniProt Q16539); assay: Inhibition of MAPK14 (p38 alpha) (unknown origin) at 10 uM using […] as substrate incubated for 40 mins in presence of [gamma33P]ATP by scintillation counting based hotspot kinase assay relative to control
Sequence of Mitogen-activated protein kinase 14 (Homo sapiens) (Q16539 whole entry): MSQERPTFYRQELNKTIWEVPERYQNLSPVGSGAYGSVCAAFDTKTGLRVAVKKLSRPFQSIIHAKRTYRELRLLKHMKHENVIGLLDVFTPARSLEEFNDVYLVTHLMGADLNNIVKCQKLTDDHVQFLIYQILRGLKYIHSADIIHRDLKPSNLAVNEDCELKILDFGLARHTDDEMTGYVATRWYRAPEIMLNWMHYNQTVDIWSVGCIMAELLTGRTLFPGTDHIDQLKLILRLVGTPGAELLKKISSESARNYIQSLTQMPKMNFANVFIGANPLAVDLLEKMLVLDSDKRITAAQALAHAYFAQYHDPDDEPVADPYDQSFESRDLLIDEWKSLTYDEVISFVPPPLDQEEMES

[7] = biological target: Epidermal growth factor receptor (Homo sapiens) (UniProt P00533); assay: Inhibition of EGFR (unknown origin) at 10 uM using […] as substrate incubated for 40 mins in presence of [gamma33P]ATP by scintillation counting based hotspot kinase assay relative to control
Sequence of Epidermal growth factor receptor (Homo sapiens) (P00533 whole entry): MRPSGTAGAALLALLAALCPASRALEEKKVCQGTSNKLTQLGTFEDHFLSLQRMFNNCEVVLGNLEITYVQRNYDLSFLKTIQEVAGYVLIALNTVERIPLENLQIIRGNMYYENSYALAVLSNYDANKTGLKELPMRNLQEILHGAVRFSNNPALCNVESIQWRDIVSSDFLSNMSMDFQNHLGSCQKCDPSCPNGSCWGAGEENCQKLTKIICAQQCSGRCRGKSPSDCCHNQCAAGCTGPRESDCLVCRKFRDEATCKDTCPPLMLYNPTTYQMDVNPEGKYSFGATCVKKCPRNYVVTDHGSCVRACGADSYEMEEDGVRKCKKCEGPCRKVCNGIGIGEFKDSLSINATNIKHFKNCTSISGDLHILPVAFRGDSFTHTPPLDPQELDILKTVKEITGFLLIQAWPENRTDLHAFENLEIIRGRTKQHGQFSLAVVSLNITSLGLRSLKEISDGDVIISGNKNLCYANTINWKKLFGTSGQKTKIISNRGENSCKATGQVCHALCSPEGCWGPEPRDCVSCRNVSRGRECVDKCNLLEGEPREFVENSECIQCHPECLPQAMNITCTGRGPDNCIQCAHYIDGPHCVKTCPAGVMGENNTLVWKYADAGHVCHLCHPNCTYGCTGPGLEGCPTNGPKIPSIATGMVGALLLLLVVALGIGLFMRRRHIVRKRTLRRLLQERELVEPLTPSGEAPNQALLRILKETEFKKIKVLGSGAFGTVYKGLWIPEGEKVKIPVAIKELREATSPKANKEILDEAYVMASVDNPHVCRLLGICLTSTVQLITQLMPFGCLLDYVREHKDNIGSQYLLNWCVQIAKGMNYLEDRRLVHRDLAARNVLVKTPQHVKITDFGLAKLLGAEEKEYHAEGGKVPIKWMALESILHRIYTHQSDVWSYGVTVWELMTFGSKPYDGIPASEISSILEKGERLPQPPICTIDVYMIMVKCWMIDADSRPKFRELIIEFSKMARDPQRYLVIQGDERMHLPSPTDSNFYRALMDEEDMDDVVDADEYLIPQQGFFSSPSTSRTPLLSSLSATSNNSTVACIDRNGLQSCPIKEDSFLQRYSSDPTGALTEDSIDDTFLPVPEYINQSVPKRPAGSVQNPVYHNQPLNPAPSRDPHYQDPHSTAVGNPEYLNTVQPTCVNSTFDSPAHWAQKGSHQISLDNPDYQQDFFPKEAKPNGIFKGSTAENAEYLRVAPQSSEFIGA

[8] = biological target: Serine/threonine-protein kinase B-raf (Homo sapiens, UniProt P15056, V600E); assay: Inhibition of B-RAF V600E mutant (unknown origin) using […] as substrate incubated for 40 mins in presence of [gamma33P]ATP by scintillation counting based hotspot kinase assay
Sequence of Serine/threonine-protein kinase B-raf (P15056 2-766 V600E limits assumed): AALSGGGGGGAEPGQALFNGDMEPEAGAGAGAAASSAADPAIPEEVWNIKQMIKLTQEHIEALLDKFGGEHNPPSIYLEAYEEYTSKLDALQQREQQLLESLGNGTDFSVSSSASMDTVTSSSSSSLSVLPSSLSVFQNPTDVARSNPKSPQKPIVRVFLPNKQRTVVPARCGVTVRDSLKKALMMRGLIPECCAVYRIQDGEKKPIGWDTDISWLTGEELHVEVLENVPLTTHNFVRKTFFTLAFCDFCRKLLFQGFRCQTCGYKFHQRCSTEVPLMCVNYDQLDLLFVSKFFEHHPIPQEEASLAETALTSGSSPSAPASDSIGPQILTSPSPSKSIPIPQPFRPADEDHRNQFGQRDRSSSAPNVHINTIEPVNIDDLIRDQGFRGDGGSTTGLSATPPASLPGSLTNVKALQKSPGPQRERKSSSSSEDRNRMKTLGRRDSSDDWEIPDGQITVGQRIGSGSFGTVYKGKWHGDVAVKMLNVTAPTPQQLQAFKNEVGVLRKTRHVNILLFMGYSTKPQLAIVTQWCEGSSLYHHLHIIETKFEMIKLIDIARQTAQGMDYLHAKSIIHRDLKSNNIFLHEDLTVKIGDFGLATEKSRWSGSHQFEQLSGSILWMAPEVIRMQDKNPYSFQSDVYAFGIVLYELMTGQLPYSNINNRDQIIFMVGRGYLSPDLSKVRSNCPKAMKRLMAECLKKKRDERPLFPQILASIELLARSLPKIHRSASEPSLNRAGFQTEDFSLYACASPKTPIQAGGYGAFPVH

[9] = test system: Serine/threonine-protein kinase B-raf (Homo sapiens), P15056 [V600E]; assay: Inhibition of B-RAF V600E mutant (unknown origin) at 10 uM using […] as substrate incubated for 40 mins in presence of [gamma33P]ATP by scintillation counting based hotspot kinase assay relative to control
Sequence of Serine/threonine-protein kinase B-raf (Homo sapiens), P15056 [V600E] (P15056 whole entry V600E): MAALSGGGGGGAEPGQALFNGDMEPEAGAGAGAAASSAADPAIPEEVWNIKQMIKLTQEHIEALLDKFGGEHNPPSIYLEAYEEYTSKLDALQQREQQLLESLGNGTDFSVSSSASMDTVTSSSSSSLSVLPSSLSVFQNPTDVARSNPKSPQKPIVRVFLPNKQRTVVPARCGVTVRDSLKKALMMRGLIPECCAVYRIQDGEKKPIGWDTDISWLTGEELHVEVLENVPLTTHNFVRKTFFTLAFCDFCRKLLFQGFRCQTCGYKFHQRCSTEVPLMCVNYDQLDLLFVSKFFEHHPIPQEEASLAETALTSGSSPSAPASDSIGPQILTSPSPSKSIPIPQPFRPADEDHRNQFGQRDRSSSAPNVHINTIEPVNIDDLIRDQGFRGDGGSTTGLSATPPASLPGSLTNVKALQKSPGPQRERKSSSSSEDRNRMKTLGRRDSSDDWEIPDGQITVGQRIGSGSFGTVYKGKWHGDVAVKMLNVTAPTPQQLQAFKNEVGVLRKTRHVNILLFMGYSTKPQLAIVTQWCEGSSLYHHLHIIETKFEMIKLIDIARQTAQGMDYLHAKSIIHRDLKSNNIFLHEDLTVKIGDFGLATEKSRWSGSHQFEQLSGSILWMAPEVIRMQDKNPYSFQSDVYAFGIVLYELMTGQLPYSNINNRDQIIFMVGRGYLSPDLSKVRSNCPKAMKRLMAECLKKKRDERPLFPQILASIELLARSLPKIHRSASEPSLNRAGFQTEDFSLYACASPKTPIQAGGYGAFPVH

[10] = biological target: Serine/threonine-protein kinase B-raf (Homo sapiens) (UniProt P15056); assay: Inhibition of B-RAF (unknown origin) at 10 uM using […] as substrate incubated for 40 mins in presence of [gamma33P]ATP by scintillation counting based hotspot kinase assay relative to control
Sequence of Serine/threonine-protein kinase B-raf (Homo sapiens) (P15056 whole entry): as the sequence (P15056 whole entry V600E) above, with E600V counted along it

[11] = test system: L132; assay: Cytotoxicity against human L132 cells assessed as reduction in cell growth at 31.3 to 100 uM relative to control; type: toxicity, cell-based; parameters: scale not given: the % may be the effect or the level left; conditions: l132, 100 µM, dose 31.3-100 µM
[12] = test system: MDA-MB-468; assay: Cytotoxicity against human MDA-MB-468 cells; type: functional; conditions: read-out: LC50 (the source's name)
Method in brief: (§2)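 Run in the US NCI 58-cell-line screen covering nine cancer types (leukemia, NSCLC, colon, CNS, melanoma, ovarian, renal, prostate, breast). Five-dose mode gave GI50, TGI and LC50 values for each cell line. In the single-dose pre-screen, % inhibition was taken as 100 minus growth percentage.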

[13] = test system: NCI/ADR-RES; assay: Cytotoxicity against human NCI/ADR-RES cells; type: functional; method in brief: as §2
[14] = test system: SK-MEL-5; assay: Cytotoxicity against human SK-MEL-5 cells; type: functional; method in brief: as §2
[15] = test system: SNB-75; assay: Cytotoxicity against human SNB-75 cells; type: functional; conditions: read-out: LC50 (the source's name); method in brief: as §2
[16] = test system: MDA-MB-468; assay: Antiproliferative activity against human MDA-MB-468 cells assessed as total growth inhibition; type: functional
Method in brief: (§3)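 NCI five-dose testing across the 58-line panel gives GI50, TGI and LC50 for each line. Subpanel lines report mean GI50 for each of the nine cancer types.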

[17] = test system: PC-3; assay: Antiproliferative activity against human PC-3 cells assessed as total growth inhibition; type: functional; method in brief: as §3
[18] = test system: PC-3; assay: Cytotoxicity against human PC-3 cells; type: functional; method in brief: as §2
[19] = test system: RXF 393; assay: Antiproliferative activity against human RXF 393 cells assessed as total growth inhibition; type: functional; method in brief: as §3
[20] = test system: NCI/ADR-RES; assay: Antiproliferative activity against human NCI/ADR-RES cells assessed as total growth inhibition; type: functional; method in brief: as §3
[21] = test system: HOP-92; assay: Cytotoxicity against human HOP-92 cells; type: functional; method in brief: as §2
[22] = test system: K562; assay: Cytotoxicity against human k562 cells; type: functional; conditions: read-out: LC50 (the source's name); method in brief: as §2
[23] = test system: SK-MEL-5; assay: Antiproliferative activity against human SK-MEL-5 cells assessed as total growth inhibition; type: functional; method in brief: as §3
[24] = test system: SNB-75; assay: Antiproliferative activity against human SNB-75 cells assessed as total growth inhibition; type: functional; method in brief: as §3
[25] = test system: RXF 393; assay: Cytotoxicity against human RXF 393 cells; type: functional; method in brief: as §2
[26] = test system: HCT-15; assay: Cytotoxicity against human HCT-15 cells; type: functional; conditions: read-out: LC50 (the source's name); method in brief: as §2
[27] = test system: HCT-15; assay: Antiproliferative activity against human HCT-15 cells assessed as total growth inhibition; type: functional; method in brief: as §3
[28] = test system: COLO 205; assay: Cytotoxicity against human COLO 205 cells; type: functional; method in brief: as §2
[29] = test system: COLO 205; assay: Antiproliferative activity against human COLO 205 cells assessed as total growth inhibition; type: functional; method in brief: as §3
[30] = test system: HOP-92; assay: Antiproliferative activity against human HOP-92 cells assessed as total growth inhibition; type: functional; method in brief: as §3
[31] = test system: K562; assay: Antiproliferative activity against human K562 cells assessed as total growth inhibition; type: functional; method in brief: as §3
[32] = test system: MDA-MB-468; assay: Antiproliferative activity against human MDA-MB-468 cells assessed as reduction in cell growth; type: functional; method in brief: as §3
[33] = test system: PC-3; assay: Antiproliferative activity against human PC-3 cells assessed as reduction in cell growth; type: functional; method in brief: as §3
[34] = test system: RXF 393; assay: Antiproliferative activity against human RXF 393 cells assessed as reduction in cell growth; type: functional; method in brief: as §3
[35] = test system: NCI/ADR-RES; assay: Antiproliferative activity against human NCI/ADR-RES cells assessed as reduction in cell growth; type: functional; method in brief: as §3
[36] = test system: SK-MEL-5; assay: Antiproliferative activity against human SK-MEL-5 cells assessed as reduction in cell growth; type: functional; method in brief: as §3
[37] = test system: SNB-75; assay: Antiproliferative activity against human SNB-75 cells assessed as reduction in cell growth; type: functional; method in brief: as §3
[38] = test system: HCT-15; assay: Antiproliferative activity against human HCT-15 cells assessed as reduction in cell growth; type: functional; method in brief: as §3
[39] = test system: COLO 205; assay: Antiproliferative activity against human COLO 205 cells assessed as reduction in cell growth; type: functional; method in brief: as §3
[40] = test system: HOP-92; assay: Antiproliferative activity against human HOP-92 cells assessed as reduction in cell growth; type: functional; method in brief: as §3
[41] = test system: K562; assay: Antiproliferative activity against human K562 cells assessed as reduction in cell growth; type: functional; method in brief: as §3
[42] = test system: Panel breast (Carcinoma cell lines); assay: Antiproliferative activity against human Panel breast (6 Carcinoma cell lines) assessed as reduction in mean cell growth; type: functional; method in brief: as §3
[43] = test system: Panel prostate (Carcinoma cell lines); assay: Antiproliferative activity against human Panel prostate (2 Carcinoma cell lines) assessed as reduction in mean cell growth; type: functional; method in brief: as §3
[44] = test system: Panel renal (Carcinoma cell lines); assay: Antiproliferative activity against human Panel renal (8 Carcinoma cell lines) assessed as reduction in mean cell growth; type: functional; method in brief: as §3
[45] = test system: Panel ovarian (Carcinoma cell lines); assay: Antiproliferative activity against human Panel ovarian (7 Carcinoma cell lines) assessed as reduction in mean cell growth; type: functional; method in brief: as §3
[46] = test system: Panel CNS (Carcinoma cell lines); assay: Antiproliferative activity against human Panel CNS (6 Carcinoma cell lines) assessed as reduction in mean cell growth; type: functional; method in brief: as §3
[47] = test system: Panel melanoma (Carcinoma cell lines); assay: Antiproliferative activity against human Panel melanoma (9 Carcinoma cell lines) assessed as reduction in mean cell growth; type: functional; method in brief: as §3
[48] = test system: Panel colon (Carcinoma cell lines); assay: Antiproliferative activity against human Panel colon (7 Carcinoma cell lines) assessed as reduction in mean cell growth; type: functional; method in brief: as §3
[49] = Antiproliferative activity against human Panel non-small cell lung cancer (8 Carcinoma cell lines) assessed as reduction in mean cell growth; type: functional; conditions: Non-small cell lung cancer cell line; method in brief: as §3
[50] = test system: Panel leukemia (Carcinoma cell lines); assay: Antiproliferative activity against human Panel leukemia (5 Carcinoma cell lines) assessed as reduction in mean cell growth; type: functional; method in brief: as §3
[51] = test system: COLO 205; assay: Antiproliferative activity against human COLO 205 cells assessed as inhibition of cell growth at 10 uM; type: functional; method in brief: as §1
[52] = test system: HCC 2998; assay: Antiproliferative activity against human HCC 2998 cells assessed as inhibition of cell growth at 10 uM; type: functional; method in brief: as §1
[53] = test system: LOX IMVI; assay: Antiproliferative activity against human LOX IMVI cells assessed as inhibition of cell growth at 10 uM; type: functional; method in brief: as §1

COc1cccc(-c2nn(-c3ccccc3)cc2-c2ccnc(NCCCNC(=O)Nc3ccc(Cl)c(Cl)c3)c2)c1
Activity [1]: 104.1% | inhibition [2]: 6.38% | inhibition [3]: 7.7% | pIC50 [4]: 5.82 | inhibition [5]: 87.7% | inhibition [6]: 45.8% | inhibition [7]: 3.38% | pIC50 [8]: 6.11 | inhibition [9]: 90.4% | inhibition [10]: 56.9% | Activity [11]: 50% | CC50 [12]: 9.82 µM | LC50 [13]: 86.9 µM | LC50 [14]: 6.3 µM | CC50 [15]: 100 µM | TGI [16]: 4.34 µM | TGI [17]: 22.4 µM | LC50 [18]: 100 µM | TGI [19]: 4.87 µM | TGI [20]: 5.39 µM | LC50 [21]: 71 µM | CC50 [22]: 100 µM | TGI [23]: 3.32 µM | TGI [24]: 19.2 µM | LC50 [25]: 23 µM | CC50 [26]: 29.1 µM | TGI [27]: 6.66 µM | LC50 (lethal concentration 50%) [28]: 7.8 µM | TGI [29]: 3.82 µM | TGI [30]: 7.68 µM | TGI [31]: 5.85 µM | GI50 [32]: 1.92 µM | GI50 [33]: 3.96 µM | GI50 [34]: 1.8 µM | GI50 [35]: 2.19 µM | GI50 [36]: 1.75 µM | GI50 [37]: 2.52 µM | GI50 [38]: 2.4 µM | GI50 [39]: 1.87 µM | GI50 [40]: 2.32 µM | GI50 [41]: 2.38 µM | GI50 [42]: 2.69 µM | GI50 [43]: 4.71 µM | GI50 [44]: 3.14 µM | GI50 [45]: 3.74 µM | GI50 [46]: 2.93 µM | GI50 [47]: 1.89 µM | GI50 [48]: 2.44 µM | GI50 [49]: 3.51 µM | GI50 [50]: 2.31 µM | inhibition at 10 µM [51]: 145% | inhibition at 10 µM [52]: 162% | inhibition at 10 µM [53]: 192%
